The source made the active and inactive calls.
Tests used:
Format in all cases: functional, organism-based
Streptococcus pneumoniae [1] = experiment: Antimicrobial activity against erythromycin-susceptible Streptococcus pneumoniae 07H252 by broth microdilution method
Outline: (§1)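 MIC by broth microdilution following NCCLS recommendations. Strains used as erythromycin-susceptible clinical or reference isolates: S. pneumoniae ATCC 49619 and 07H252, S. pyogenes 07U084 and 07U086. Resistant comparison strains came from MOHNARIN, China. Value reported as minimum inhibitory concentration.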

Streptococcus pneumoniae [2] = experiment: Antimicrobial activity against erythromycin-resistant Streptococcus pneumoniae 05Z006 by broth microdilution method
Outline: (§2)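 MIC by broth microdilution as recommended by NCCLS. Strains are constitutively erythromycin-resistant clinical isolates supplied by the Ministry of Health National Antimicrobial Resistance Investigation Net (MOHNARIN, China).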

Streptococcus pyogenes [3] = experiment: Antimicrobial activity against erythromycin-susceptible Streptococcus pyogenes 07U086 by broth microdilution method; outline: as §1
Streptococcus pyogenes [4] = experiment: Antimicrobial activity against erythromycin-resistant Streptococcus pyogenes 07Z011 by broth microdilution method; outline: as §2
Streptococcus pyogenes [5] = experiment: Antimicrobial activity against erythromycin-susceptible Streptococcus pyogenes 07U084 by broth microdilution method; outline: as §1
Streptococcus pyogenes [6] = experiment: Antimicrobial activity against erythromycin-resistant Streptococcus pyogenes 07Z014 by broth microdilution method; outline: as §2
Streptococcus pneumoniae [7] = experiment: Antimicrobial activity against erythromycin-resistant Streptococcus pneumoniae 07Z001 by broth microdilution method; outline: as §2
Streptococcus pneumoniae [8] = experiment: Antimicrobial activity against erythromycin-susceptible Streptococcus pneumoniae ATCC 49619 by broth microdilution method; outline: as §1
Streptococcus pyogenes [9] = experiment: Antimicrobial activity against erythromycin-resistant Streptococcus pyogenes 07Z016 by broth microdilution method; outline: as §2

Measured: Activity

CC[C@H]1OC(=O)[C@H](C)[C@@H](OC(=O)Cc2ccc3c(c2)OCO3)[C@H](C)[C@@H](O[C@@H]2O[C@H](C)C[C@H](N(C)C)[C@H]2O)[C@@](C)(OC)C[C@@H](C)C(=O)[C@H](C)[C@H]2N(CCCSc3nc4ccc(OC)nc4[nH]3)C(=O)O[C@]12C
active: all assays above

CC[C@H]1OC(=O)[C@H](C)[C@@H](OC(=O)Cc2ccc3c(c2)OCO3)[C@H](C)[C@@H](O[C@@H]2O[C@H](C)C[C@H](N(C)C)[C@H]2O)[C@@](C)(OC)C[C@@H](C)C(=O)[C@H](C)[C@H]2N(CCCCSc3nc4ccc(OC)nc4[nH]3)C(=O)O[C@]12C
active: all assays above

CC[C@H]1OC(=O)[C@H](C)[C@@H](O[C@H]2C[C@@](C)(OC)[C@@H](O)[C@H](C)O2)[C@H](C)[C@@H](O[C@@H]2O[C@H](C)C[C@H](N(C)C)[C@H]2O)[C@](C)(O)C[C@@H](C)CN(C)[C@H](C)[C@@H](O)[C@]1(C)O
active: Streptococcus pneumoniae [1] | Streptococcus pyogenes [3] | Streptococcus pyogenes [5] | Streptococcus pneumoniae [8]
inactive: all other assays above

CC[C@H]1OC(=O)[C@H](C)C(=O)[C@H](C)[C@@H](O[C@@H]2O[C@H](C)C[C@H](N(C)C)[C@H]2O)[C@](C)(OC)C[C@@H](C)C(=O)[C@H](C)[C@H]2N(CCCCn3cnc(-c4cccnc4)c3)C(=O)O[C@]12C
active: all assays above

CC[C@H]1OC(=O)[C@H](C)C(=O)[C@H](C)[C@@H](O[C@@H]2O[C@H](C)C[C@H](N(C)C)[C@H]2O)[C@@](C)(OC)C[C@@H](C)C(=O)[C@H](C)[C@H]2N(CCCSc3nc4ccc(OC)nc4[nH]3)C(=O)O[C@]12C
active: all assays above

CC[C@H]1OC(=O)[C@H](C)[C@@H](O[C@H]2C[C@@](C)(OC)[C@@H](O)[C@H](C)O2)[C@H](C)[C@@H](O[C@@H]2O[C@H](C)C[C@H](N(C)C)[C@H]2O)[C@](C)(OC)C[C@@H](C)C(=O)[C@H](C)[C@@H](O)[C@]1(C)O
active: Streptococcus pneumoniae [1] | Streptococcus pyogenes [3] | Streptococcus pyogenes [5] | Streptococcus pneumoniae [8]
inactive: all other assays above

CC[C@H]1OC(=O)[C@H](C)[C@@H](OC(=O)Cc2cccnc2)[C@H](C)[C@@H](O[C@@H]2O[C@H](C)C[C@H](N(C)C)[C@H]2O)[C@@](C)(OC)C[C@@H](C)C(=O)[C@H](C)[C@H]2N(CCCCSc3nc4ccc(OC)nc4[nH]3)C(=O)O[C@]12C
active: all assays above

CC[C@H]1OC(=O)[C@H](C)[C@@H](OC(=O)Cc2cccnc2)[C@H](C)[C@@H](O[C@@H]2O[C@H](C)C[C@H](N(C)C)[C@H]2O)[C@@](C)(OC)C[C@@H](C)C(=O)[C@H](C)[C@H]2N(CCCSc3nc4ccc(OC)nc4[nH]3)C(=O)O[C@]12C
active: all assays above
